Only some compounds are listed: those with a hit (about 4% of all), similar ones and a draw of the others.
Cl transport mod: modulates chloride dependent transport by human KCC2; hit rate 2.2% among 190,000; B-score of Tl+ flux slope (higher = more flux/activation; lower = inhibition) at 10 µM; Q9H2X9; KCC2 cells, thallium flux FluoZin-2 fluorescence; AID 1456;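 active means thallium flux slope and its plate-corrected score both differing from the plate sample mean at a set confidence after two filtering rounds, in either direction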;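 further: slope of fluorescence scaled to starting intensity during 10 to 20 s after thallium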
Target sequence (Q9H2X9 whole entry, looked up): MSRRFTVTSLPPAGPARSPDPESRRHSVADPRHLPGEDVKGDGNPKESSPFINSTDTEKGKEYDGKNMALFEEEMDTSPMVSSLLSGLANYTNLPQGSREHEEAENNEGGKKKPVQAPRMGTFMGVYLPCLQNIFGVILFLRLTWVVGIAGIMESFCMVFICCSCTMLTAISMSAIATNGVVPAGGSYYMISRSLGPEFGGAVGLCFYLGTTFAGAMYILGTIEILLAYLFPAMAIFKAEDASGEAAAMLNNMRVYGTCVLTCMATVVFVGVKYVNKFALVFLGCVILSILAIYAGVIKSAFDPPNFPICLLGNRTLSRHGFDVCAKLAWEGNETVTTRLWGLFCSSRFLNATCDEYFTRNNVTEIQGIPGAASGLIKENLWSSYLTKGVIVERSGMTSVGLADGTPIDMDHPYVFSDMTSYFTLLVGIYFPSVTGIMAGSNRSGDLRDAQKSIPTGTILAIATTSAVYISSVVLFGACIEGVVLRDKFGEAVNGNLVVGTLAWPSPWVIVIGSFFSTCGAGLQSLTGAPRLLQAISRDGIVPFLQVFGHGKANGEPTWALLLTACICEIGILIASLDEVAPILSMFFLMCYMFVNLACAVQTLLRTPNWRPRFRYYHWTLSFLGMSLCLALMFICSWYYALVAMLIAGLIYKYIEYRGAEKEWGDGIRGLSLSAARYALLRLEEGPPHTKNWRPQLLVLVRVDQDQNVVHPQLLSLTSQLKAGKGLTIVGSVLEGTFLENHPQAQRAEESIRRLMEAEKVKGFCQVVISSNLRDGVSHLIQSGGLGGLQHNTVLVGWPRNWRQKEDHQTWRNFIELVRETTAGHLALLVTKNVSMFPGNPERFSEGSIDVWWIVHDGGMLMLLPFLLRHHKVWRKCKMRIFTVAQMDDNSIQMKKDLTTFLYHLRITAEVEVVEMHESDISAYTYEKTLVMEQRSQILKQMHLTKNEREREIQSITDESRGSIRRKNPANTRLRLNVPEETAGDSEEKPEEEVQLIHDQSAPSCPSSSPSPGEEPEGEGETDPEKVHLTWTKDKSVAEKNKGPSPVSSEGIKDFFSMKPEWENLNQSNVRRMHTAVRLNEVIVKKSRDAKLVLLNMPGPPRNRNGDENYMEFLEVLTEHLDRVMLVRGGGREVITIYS
WT yeast gro inh: growth inhibition of WT yeast, mitochondrial fusion screen; hit rate 2.1% among 190,000; AID 1362; inhibition, % at 10 µM; mitochondrial fusion phenotypic screen, WT strain; in the data active means inhibition above about 58%; tested in S. cerevisiae
MT stabilizer: stabilizes microtubules in HeLa cells. HeLa tubulin immunostaining HCS, 24 h; share of cells brighter than vehicle mean+2SD. % tubulin-high responders, % at 10 µM. hit rate 0.83% among 200,000. AID 2205;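 active means plate Z-score above 3 for both tubulin-high and condensed-nucleus cell shares, with cell loss under 80%, at 10 µM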;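 further: anti alpha tubulin signal scored within the nucleus-defined area of each cell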
Pf gametocyte: P. falciparum stage V gametocyte viability inhibition; inhibition, % at 10.9 µM; hit rate 0.065% among 150,000; AID 743093; P. falciparum stage V gametocytes, ATP luminescence, 24 h;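 active means inhibition above the mean plus 3 SD of compounds within the control limits, set per campaign, cut at about 38% in these data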;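 further: 0% = DMSO wells and 100% = medium only without gametocytes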
bCat nuc transl: alters nuclear translocation of beta-catenin in HeLa cells. immunofluorescence imaging. nuclear translocation activity, % at 5 µM. hit rate 0.3% among 190,000;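 active means nuclear translocation activity above 50% at 5 µM, with a well cell count of 50 or more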;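 further: per-cell ratio of nuclear to cytoplasmic median beta-catenin stain intensity; plate controls were DMSO negative control for no effect and GSK-3 inhibitor IX positive control for full effect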
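assay system = human HeLa cells, endogenous beta-catenin | times = compound treatment 24 h, 37°C, 5% CO2 | detection = Anti-beta-catenin immunofluorescence on PFA-fixed, Triton-permeabilized cells, DAPI nuclei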
An asterisk follows results filed as active; x = not tested or not shown.

SMILES	Cl transport mod	WT yeast gro inh	MT stabilizer	Pf gametocyte	bCat nuc transl
NC(=O)NCCc1ccccc1	x	x	x	2	x
COc1ccc2c(n1)Sc1nc3ccccc3nc1N2	1.2	x	x	x	3
CCCOC(=O)c1[nH]c2c(c1C)C(=O)CC(c1ccc(OC)c(OC)c1)C2 (stereo unspecified)	-0.52	-9	3	17	-4
CCn1ncc(C2=NOC(C(=O)NCc3ccc(OC)cc3)C2)c1C (stereo unspecified)	1.7	x	18*	9	147*
Cc1ccc(NC(=S)N2CCN(Cc3ccccc3)CC2)cc1	-2.2	-5	2	8	0
COC(=O)c1ccc(COc2ccccc2/C=N/NS(=O)(=O)c2ccccc2)cc1	x	-3	23*	x	1
Cc1ccccc1-c1ncc(CN2CCC(CO)(CCCc3ccccc3)CC2)cn1	-1.3	87*	3	4	0
COc1ccccc1NC(=O)/C=C/c1ccc2c(c1)OCO2	0.038	1	19*	-3	-2
CC1CCCC(C)N1C(=O)Cc1ccccc1 (stereo unspecified)	1.5	-4	2	-5	9
Cc1nc(-c2cccc(NS(=O)(=O)c3ccccc3)c2)cs1	-1.1	-8	3	16	1
O=C1c2ccccc2C(Nc2ccc(Cl)cn2)N1Cc1ccccc1 (stereo unspecified)	-2.4	71*	3	x	-6
CCCCOc1ccc(Br)cc1/C(C)=N/NC1=NCCN1	0.0026	77	8	x	52*
CCc1ccc(N=C2NC(=O)CS2)cc1	x	x	x	10	x
CC(C)=C1C2CCC1C1C(=O)N(c3nc(-c4ccccc4)c(C)s3)C(=O)C21 (stereo unspecified)	-0.12	59*	6	x	-3
COc1ccc(-c2nnn(CC(=O)NCCc3c[nH]c4ccccc34)n2)cc1OC	x	-5	2	15	x
Nc1ccc(C(=O)Nc2cccc(N)c2)cc1	-0.18	x	x	x	1
Fc1ccc(C2N(c3ccccc3)C(=S)N3CCCN23)cc1 (stereo unspecified)	-1.7	x	x	3	1
CN(Cc1ccccc1)C(=S)NC(=O)C1CCCCC1	14*	2	2	x	1
CCOC(=O)C1CCN(C(=O)Nc2ccc(OC(F)(F)F)cc2)CC1	0.25	x	x	-3	0
O=C(COC(=O)c1ccc(NS(=O)(=O)c2cccs2)cc1O)Nc1nc2ccccc2s1	0.59	2	3	-8	-2
Cc1ccc(C(C)C)c(OC(=O)/C=C/c2ccccc2)c1	-0.026	79*	0	-4	2
Cc1ccc(N(C(=O)c2nsc(Cl)c2Cl)C(C(=O)NC2CCCC2)c2ccc(O)cc2)cc1C (stereo unspecified)	0.15	6	4	3	1
Cc1ccc(N(CC(O)Cn2c3ccccc3c3ccccc32)S(C)(=O)=O)cc1 (stereo unspecified)	-0.00088	40	2	x	0
CCCCCn1c(CCCNC(=O)CC)nc2ccccc21	-0.11	7	4	x	-4
CCn1c(CNC(=O)COc2ccc(C(C)C)cc2)nnc1SCC(=O)Nc1ccc(F)cc1	-2.3	x	4	x	-10
SMILES	Cl transport mod	WT yeast gro inh	MT stabilizer	Pf gametocyte	bCat nuc transl
COc1ccc(C2C=C(c3ccc(C)c(C)c3)Nc3ncnn32)c(OC)c1OC (stereo unspecified)	x	15	23*	x	x
COc1ccc(NC(=O)CN(c2ccc(C)cc2)S(C)(=O)=O)c(OC)c1	x	62*	4	x	2
CCn1c(SCC(N)=O)nc2sc3c(c2c1=O)CCCC3	60*	17	2	x	-6
CC(=O)n1cc(C(C[N+](=O)[O-])SCCN)c2ccccc21 (stereo unspecified)	0.48	23	26*	x	16
Cc1cccc(Nc2sc(C(=O)c3cc4cc(Cl)ccc4o3)c(N)c2C#N)c1	0.87	x	x	x	-1
C=C(C)Cn1c(C)cc(C)c(S(=O)(=O)c2cccc(C)c2)c1=O	-0.25	54	4	9	0
CC(C)NC(=O)CN(c1cccc(Br)c1)S(C)(=O)=O	1.1	7	2	x	-1
Cc1ccc(CN2CCN(Cc3ccc4cccc(F)c4n3)CC2CCO)cc1 (stereo unspecified)	x	x	x	-11	x
CCOC(=O)CSc1cccc2cccnc12	15*	15	4	1	-3
CCOC(=O)c1sc2ncnc(NCc3ccco3)c2c1C	128*	-4	2	-19	x
Cc1cccc(OCCSc2nc3ncnc(N)c3[nH]2)c1	0.88	3	4	-2	-3
COc1ccc(OC)c(CCNC(=O)CS(=O)(=O)Cc2nc(-c3ccccc3C)oc2C)c1	-2	5	5	-1	-1
Cc1cc(Br)ccc1SCC(=O)OCC(=O)Nc1ccccc1C#N	-0.1	-5	5	x	-3
